Measured values from ChEMBL document CHEMBL1155470, “Colloid formation by drugs in simulated intestinal fluid” (J Med Chem, 2010).
One block for each compound: values may come before it. Calls of active or inactive are those of the source. The rule behind the calls is not given here.

Key:
[1] = Colloidal aggregation in fed state simulated intestinal fluid by dynamic light scattering assay in presence of 0.75% DMSO; format: physicochemical; conditions: simulated gi fluid
Method in brief: (§1)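 Concentrated DMSO stocks diluted into filtered FeSSIF: blank FeSSIF plus 15 mM sodium taurocholate and 3.75 mM lecithin, dissolved at 37 °C. Final DMSO 1% unless otherwise noted. Particle size by dynamic light scattering at 826.6 nm, detector at 90°, 100% laser power. Values are averages of three or more independent measurements at room temperature.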

[2] = Colloidal aggregation in fed state simulated intestinal fluid assessed as colloid radius at 150 uM by dynamic light scattering assay in presence of 0.75% DMSO; format: physicochemical; conditions: simulated gi fluid; method in brief: as §1
[3] = Colloidal aggregation in fed state simulated intestinal fluid by dynamic light scattering-based beads autocorrelation assay in presence of 1% DMSO; format: physicochemical; conditions: simulated gi fluid
Method in brief: (§2)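 FeSSIF samples examined by DLS (826.6 nm laser, 90° detector, room temperature), comparing autocorrelation curves with blank FeSSIF. The micelle background was checked with 200 nm calibration beads diluted in FeSSIF. Drug samples were made by diluting DMSO stocks into filtered FeSSIF (15 mM taurocholate, 3.75 mM lecithin).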

[4] = Colloidal aggregation in phosphate buffer at 100 uM by transmission electron microscopy in presence of 0.2% DMSO; format: physicochemical
Method in brief: (§3)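 Drug DMSO stocks diluted into 50 mM phosphate buffer. Samples adsorbed ~30 s onto glow-discharged formvar/carbon-coated copper grids and negatively stained with 2% ammonium molybdate. Imaged by transmission electron microscopy at 80 kV, standard magnification 25 000.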

[5] = Colloidal aggregation in fed state simulated intestinal fluid at 200 uM by transmission electron microscopy in presence of 1% DMSO; format: physicochemical; conditions: simulated gi fluid
Method in brief: (§4)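 Drug DMSO stocks diluted into FeSSIF. Samples adsorbed ~30 s onto glow-discharged formvar/carbon-coated copper grids and negatively stained with 2% ammonium molybdate. Viewed by transmission electron microscopy at 80 kV, standard magnification 25 000, calibrated with catalase crystals and ferritin.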

[6] = Colloidal aggregation in fed state simulated intestinal fluid assessed as colloid radius at 20 uM by dynamic light scattering assay in presence of 1% DMSO; format: physicochemical; conditions: simulated gi fluid; method in brief: as §1
Cruzipain [7] = biological target: T1, Cruzipain (Trypanosoma cruzi, UniProt P25779); assay: Inhibition of Trypanosoma cruzi cruzaine preincubated for 5 mins before substrate addition by fluorescence assay in absence of Triton X-100
T1 sequence (P25779 whole entry): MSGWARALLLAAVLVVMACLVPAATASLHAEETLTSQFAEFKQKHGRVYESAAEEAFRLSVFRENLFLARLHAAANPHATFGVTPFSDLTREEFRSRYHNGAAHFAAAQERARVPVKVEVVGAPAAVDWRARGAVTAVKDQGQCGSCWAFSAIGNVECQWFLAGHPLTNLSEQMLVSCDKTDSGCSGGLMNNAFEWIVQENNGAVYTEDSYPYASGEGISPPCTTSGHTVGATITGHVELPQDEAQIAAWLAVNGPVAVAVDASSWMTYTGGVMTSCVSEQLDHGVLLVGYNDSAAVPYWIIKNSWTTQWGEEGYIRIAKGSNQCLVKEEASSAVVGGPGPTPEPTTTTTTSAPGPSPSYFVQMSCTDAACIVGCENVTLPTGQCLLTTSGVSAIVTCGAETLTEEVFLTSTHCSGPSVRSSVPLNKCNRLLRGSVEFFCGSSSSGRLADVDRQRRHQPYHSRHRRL

Cruzipain [8] = biological target: T1, Cruzipain; assay: Inhibition of Trypanosoma cruzi cruzaine preincubated for 5 mins before substrate addition by fluorescence assay in presence of 0.01% Triton X-100
[9] = Colloidal aggregation in fed state simulated intestinal fluid assessed as colloid radius at 5 uM by dynamic light scattering assay in presence of 1% DMSO; format: physicochemical; conditions: simulated gi fluid; method in brief: as §1
[10] = Colloidal aggregation in fed state simulated intestinal fluid assessed as colloid radius at 10 uM by dynamic light scattering assay in presence of 1% DMSO; conditions: simulated gi fluid
[11] = Colloidal aggregation in fed state simulated intestinal fluid assessed as colloid radius at 200 uM by dynamic light scattering assay in presence of 1% DMSO; format: physicochemical; conditions: simulated gi fluid; method in brief: as §1
[12] = Colloidal aggregation in fed state simulated intestinal fluid by dynamic light scattering assay in presence of 0.25% DMSO; format: physicochemical; conditions: simulated gi fluid; method in brief: as §1
[13] = Colloidal aggregation in fed state simulated intestinal fluid by dynamic light scattering assay in presence of 2.75% DMSO; format: physicochemical; conditions: simulated gi fluid; method in brief: as §1
[14] = Colloidal aggregation in fed state simulated intestinal fluid at 550 uM by dynamic light scattering-based beads autocorrelation assay in presence of 2.75% DMSO; format: physicochemical; conditions: simulated gi fluid; method in brief: as §2
[15] = Colloidal aggregation in fed state simulated intestinal fluid assessed as colloid radius at 550 uM by dynamic light scattering assay in presence of 2.75% DMSO; conditions: simulated gi fluid
[16] = Colloidal aggregation in fed state simulated intestinal fluid assessed as colloid radius at 50 uM by dynamic light scattering assay in presence of 1% DMSO; format: physicochemical; conditions: simulated gi fluid; method in brief: as §1
[17] = Colloidal aggregation in fed state simulated intestinal fluid assessed as colloid radius at 250 uM by dynamic light scattering assay in presence of 1% DMSO; format: physicochemical; conditions: simulated gi fluid; method in brief: as §1
[18] = Colloidal aggregation in fed state simulated intestinal fluid by dynamic light scattering assay in presence of 0.5% DMSO; format: physicochemical; conditions: simulated gi fluid; method in brief: as §1
[19] = Aggregation-based binding affinity to beta-lactamase AmpC at 200 uM in fed state simulated intestinal fluid after 30 mins by silver staining in presence of 2% DMSO
Method in brief: (§5)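 Cosedimentation in FeSSIF, with and without 2 μg AmpC β-lactamase added per sample. Samples centrifuged at 16000g for 30 min at room temperature. Supernatant removed completely; pellets resuspended in DMSO plus 50 mM KPi pH 7.0 and run on SDS-PAGE. Protein detected by silver staining. Drug-only pellets included as background controls.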

[20] = Colloidal aggregation in fed state simulated intestinal fluid at 100 uM by transmission electron microscopy in presence of 1% DMSO; format: physicochemical; conditions: simulated gi fluid; method in brief: as §4
[21] = Colloidal aggregation in phosphate buffer at 50 uM by transmission electron microscopy in presence of 0.5% DMSO; format: physicochemical; method in brief: as §3
[22] = Colloidal aggregation in fed state simulated intestinal fluid assessed as percent of drug in fraction after centrifugation by UV-visible spectrophotometry in presence of 3% DMSO; conditions: simulated gi fluid
[23] = Binding affinity to beta-lactamase AmpC at 200 uM after 30 mins by SDS-PAGE; method in brief: as §5
[24] = Colloidal aggregation in fed state simulated intestinal fluid assessed as colloid radius at 2.5 uM by dynamic light scattering assay in presence of 1% DMSO; format: physicochemical; conditions: simulated gi fluid; method in brief: as §1
[25] = Colloidal aggregation in fed state simulated intestinal fluid by dynamic light scattering assay in presence of 1.8% DMSO; format: physicochemical; conditions: simulated gi fluid; method in brief: as §1
[26] = Colloidal aggregation in fed state simulated intestinal fluid assessed as colloid radius at 450 uM by dynamic light scattering assay in presence of 1% DMSO; format: physicochemical; conditions: simulated gi fluid; method in brief: as §1
[27] = Colloidal aggregation in fed state simulated intestinal fluid at 450 uM by dynamic light scattering-based beads autocorrelation assay in presence of 1.8% DMSO; format: physicochemical; conditions: simulated gi fluid; method in brief: as §2
[28] = Colloidal aggregation in fed state simulated intestinal fluid by dynamic light scattering assay in presence of 0.6% DMSO; format: physicochemical; conditions: simulated gi fluid; method in brief: as §1
[29] = Colloidal aggregation in fed state simulated intestinal fluid assessed as colloid radius at 120 uM by dynamic light scattering assay in presence of 1% DMSO; format: physicochemical; conditions: simulated gi fluid; method in brief: as §1

Structure (SMILES): CN(C)c1ccc2nc3ccc(N(C)C)cc3[s+]c2c1.[Cl-] [METHYLENE BLUE ANHYDROUS]
Activity [1]: 150 µM | Activity [2]: 52.6 nm | Activity [3]: Active | Activity [4]: Active | Activity [5]: Active | Activity [6]: 95.9 nm

Structure (SMILES): Cc1cccc(CN2CCN(C(c3ccccc3)c3ccc(Cl)cc3)CC2)c1.Cl (centres undefined) [MECLIZINE DIHCL]
IC50 (Cruzipain [7]): 129 µM | IC50 (Cruzipain [8]): > 250 µM | Activity [9]: 133.3 nm

Structure (SMILES): Cc1cc(C#N)cc(C)c1Oc1nc(Nc2ccc(C#N)cc2)nc(N)c1Br [ETRAVIRINE]
Activity [10]: 323.2 nm | IC50 (Cruzipain [7]): 4 µM | Activity [3]: Active | IC50 (Cruzipain [8]): > 200 µM | Activity [11]: 373.3 nm

Structure (SMILES): COc1cc2ncnc(Nc3ccc(F)c(Cl)c3)c2cc1OCCCN1CCOCC1 [GEFITINIB]
IC50 (Cruzipain [7]): 88 µM | Activity [17]: 160.1 nm | IC50 (Cruzipain [8]): 148 µM | Activity [18]: 250 µM

Structure (SMILES): Cc1c(O)cccc1C(=O)N[C@@H](CSc1ccccc1)[C@H](O)CN1C[C@H]2CCCC[C@H]2C[C@H]1C(=O)NC(C)(C)C
IC50 (Cruzipain [7]): 144 µM | IC50 (Cruzipain [8]): > 300 µM | Activity [6]: 690.7 nm

Structure (SMILES): Cc1ccc(-c2cc(C(F)(F)F)nn2-c2ccc(S(N)(=O)=O)cc2)cc1 [CELECOXIB]
IC50 (Cruzipain [7]): 126 µM | Activity [28]: 120 µM | Activity [29]: 161.8 nm | IC50 (Cruzipain [8]): > 400 µM

More lines, in order of falling IC50 (Cruzipain [7]), values ahead:

Activity [10]: 129 nm | IC50 (Cruzipain [7]): 61 µM | Activity [25]: 450 µM | IC50 (Cruzipain [8]): > 500 µM | Activity [26]: 113.8 nm | Activity [27]: Active
Structure (SMILES): CC(C)OC(=O)C(C)(C)Oc1ccc(C(=O)c2ccc(Cl)cc2)cc1 [FENOFIBRATE]

Activity [12]: 50 µM | IC50 (Cruzipain [7]): 42 µM | Activity [13]: 550 µM | IC50 (Cruzipain [8]): 168 µM | Activity [14]: Active | Activity [15]: 50.1 nm | Activity [16]: 38.8 nm
Structure (SMILES): CCOc1nc2cccc(C(=O)OC(C)OC(=O)OC3CCCCC3)c2n1Cc1ccc(-c2ccccc2-c2nnn[nH]2)cc1 (centres undefined) [CANDESARTAN CILEXETIL]

IC50 (Cruzipain [7]): 33 µM | IC50 (Cruzipain [8]): 128 µM | Activity [6]: 192.2 nm
Structure (SMILES): O=C(c1ccc(OCCN2CCCCC2)cc1)c1c(-c2ccc(O)cc2)sc2cc(O)ccc12 [RALOXIFENE]

Activity [10]: 93 nm | IC50 (Cruzipain [7]): 15 µM | IC50 (Cruzipain [8]): > 200 µM
Structure (SMILES): CSc1nc2cc(Cl)c(Oc3cccc(Cl)c3Cl)cc2[nH]1 [TRICLABENDAZOLE]

Activity [19]: Active | Activity [20]: Active | IC50 (Cruzipain [7]): 3 µM | Activity [21]: Active | Percent of drug in fraction [22]: 6.9% | Activity [3]: Active | IC50 (Cruzipain [8]): > 200 µM | Activity [23]: inactive | Activity [6]: 64.5 nm | Activity [24]: 138.1 nm
Structure (SMILES): CCC(C)n1ncn(-c2ccc(N3CCN(c4ccc(OCC5COC(Cn6cncn6)(c6ccc(Cl)cc6Cl)O5)cc4)CC3)cc2)c1=O (centres undefined) [ITRACONAZOLE]
